Assay results: ChEMBL document CHEMBL3588853, “Synthesis, biological evaluation, and molecular docking studies of novel 1-benzene acyl-2-(1-methylindol-3-yl)-benzimidazole derivatives as potential tubulin polymerization inhibitors” (Eur J Med Chem, 2015)

Tests used:
A549 [1] = experiment: Induction of cell cycle arrest in human A549 cells assessed as accumulation at S phase at 2 uM after 24 hrs by propidium iodide staining based flow cytometric analysis (reference value: 7.63%); type: functional
A549 [2] = experiment: Induction of cell cycle arrest in human A549 cells assessed as accumulation at G2/M phase at 5 uM after 24 hrs by propidium iodide staining based flow cytometric analysis (reference value: 13.26%); type: functional
A549 [3] = experiment: Induction of apoptosis in human A549 cells assessed as necrotic cells at 5 uM after 24 hrs by annexin V/PI double staining FACScalibur flow cytometry (reference value: 0.529%); type: functional
MCF7 = experiment: Growth inhibition of human MCF7 cells assessed as inhibition of cell proliferation after 24 hrs by MTT assay; type: functional; details: MCF7, 24 h
Procedure, shortened: (§1)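 Cells seeded at (1–5) × 10^3 per well and grown 12 h at 37 °C. Compounds added at increasing concentrations in medium with 10% FBS for 24 h. MTT dye then added, followed by 3–4 h at 37 °C. Medium discarded, formazan dissolved in DMSO and plate read. GI50 calculated relative to DMSO-treated control wells.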

A549 [4] = experiment: Induction of apoptosis in human A549 cells assessed as early apoptotic cells at 5 uM after 24 hrs by annexin V/PI double staining FACScalibur flow cytometry (reference value: 0.061%); type: functional
A549 [5] = experiment: Induction of cell cycle arrest in human A549 cells assessed as accumulation at SubG0 phase at 1 uM after 24 hrs by propidium iodide staining based flow cytometric analysis (reference value: 0%); type: functional
Tubulin (Bos taurus) = Tubulin (Bos taurus) (UniProt Q6B856+Q862F3); details: at 5 µM
A549 [6] = experiment: Induction of cell cycle arrest in human A549 cells assessed as accumulation at G0/G1 phase at 1 uM after 24 hrs by propidium iodide staining based flow cytometric analysis (reference value: 79.11%); type: functional
A549 [7] = experiment: Induction of apoptosis in human A549 cells assessed as necrotic cells at 1 uM after 24 hrs by annexin V/PI double staining FACScalibur flow cytometry (reference value: 0.529%); type: functional
A549 [8] = experiment: Induction of cell cycle arrest in human A549 cells assessed as accumulation at G0/G1 phase at 2 uM after 24 hrs by propidium iodide staining based flow cytometric analysis (reference value: 79.11%); type: functional
A549 [9] = experiment: Induction of cell cycle arrest in human A549 cells assessed as accumulation at S phase at 5 uM after 24 hrs by propidium iodide staining based flow cytometric analysis (reference value: 7.63%); type: functional
Tubulin = Tubulin (Bos taurus, UniProt Q6B856+Q862F3); experiment: Inhibition of bovine brain tubulin polymerization extent after 20 mins by turbidimetrically
A549 [10] = experiment: Induction of apoptosis in human A549 cells assessed as viable cells at 5 uM after 24 hrs by annexin V/PI double staining FACScalibur flow cytometry (reference value: 99%); type: functional; details: A549, 24 h, read-out: Activity
A549 [11] = experiment: Growth inhibition of human A549 cells assessed as inhibition of cell proliferation after 24 hrs by MTT assay; type: functional; details: A549, 24 h; procedure, shortened: as §1
A549 [12] = experiment: Induction of apoptosis in human A549 cells assessed as late apoptotic cells at 2 uM after 24 hrs by annexin V/PI double staining FACScalibur flow cytometry (reference value: 0.406 %); type: functional
A549 [13] = experiment: Induction of cell cycle arrest in human A549 cells assessed as accumulation at G0/G1 phase at 5 uM after 24 hrs by propidium iodide staining based flow cytometric analysis (reference value: 79.11%); type: functional
A549 [14] = experiment: Induction of cell cycle arrest in human A549 cells assessed as accumulation at SubG0 phase at 5 uM after 24 hrs by propidium iodide staining based flow cytometric analysis (reference value: 0%); type: functional
A549 [15] = experiment: Induction of cell cycle arrest in human A549 cells assessed as accumulation at SubG0 phase at 2 uM after 24 hrs by propidium iodide staining based flow cytometric analysis (reference value: 0%); type: functional
A549 [16] = experiment: Induction of apoptosis in human A549 cells assessed as late apoptotic cells at 1 uM after 24 hrs by annexin V/PI double staining FACScalibur flow cytometry (reference value: 0.406 %); type: functional
A549 [17] = experiment: Induction of apoptosis in human A549 cells assessed as late apoptotic cells at 5 uM after 24 hrs by annexin V/PI double staining FACScalibur flow cytometry (reference value: 0.406 %); type: functional
A549 [18] = experiment: Induction of apoptosis in human A549 cells assessed as early apoptotic cells at 2 uM after 24 hrs by annexin V/PI double staining FACScalibur flow cytometry (reference value: 0.061%); type: functional
A549 [19] = experiment: Induction of apoptosis in human A549 cells assessed as viable cells at 2 uM after 24 hrs by annexin V/PI double staining FACScalibur flow cytometry (reference value: 99%); type: functional; details: A549, 24 h, read-out: Activity
A549 [20] = experiment: Induction of apoptosis in human A549 cells assessed as viable cells at 1 uM after 24 hrs by annexin V/PI double staining FACScalibur flow cytometry (reference value: 99%); type: functional; details: A549, 24 h, read-out: Activity
A549 [21] = experiment: Induction of apoptosis in human A549 cells assessed as early apoptotic cells at 1 uM after 24 hrs by annexin V/PI double staining FACScalibur flow cytometry (reference value: 0.061%); type: functional
HepG2 = experiment: Growth inhibition of human HepG2 cells assessed as inhibition of cell proliferation after 24 hrs by MTT assay; type: functional; details: HepG2, 24 h; procedure, shortened: as §1
A549 [22] = experiment: Induction of cell cycle arrest in human A549 cells assessed as accumulation at G2/M phase at 1 uM after 24 hrs by propidium iodide staining based flow cytometric analysis (reference value: 13.26%); type: functional
A549 [23] = experiment: Induction of apoptosis in human A549 cells assessed as necrotic cells at 2 uM after 24 hrs by annexin V/PI double staining FACScalibur flow cytometry (reference value: 0.529%); type: functional
A549 [24] = experiment: Induction of cell cycle arrest in human A549 cells assessed as accumulation at S phase at 1 uM after 24 hrs by propidium iodide staining based flow cytometric analysis (reference value: 7.63%); type: functional
A549 [25] = experiment: Induction of cell cycle arrest in human A549 cells assessed as accumulation at G2/M phase at 2 uM after 24 hrs by propidium iodide staining based flow cytometric analysis (reference value: 13.26%); type: functional

Sequence of Tubulin (Q6B856 whole entry): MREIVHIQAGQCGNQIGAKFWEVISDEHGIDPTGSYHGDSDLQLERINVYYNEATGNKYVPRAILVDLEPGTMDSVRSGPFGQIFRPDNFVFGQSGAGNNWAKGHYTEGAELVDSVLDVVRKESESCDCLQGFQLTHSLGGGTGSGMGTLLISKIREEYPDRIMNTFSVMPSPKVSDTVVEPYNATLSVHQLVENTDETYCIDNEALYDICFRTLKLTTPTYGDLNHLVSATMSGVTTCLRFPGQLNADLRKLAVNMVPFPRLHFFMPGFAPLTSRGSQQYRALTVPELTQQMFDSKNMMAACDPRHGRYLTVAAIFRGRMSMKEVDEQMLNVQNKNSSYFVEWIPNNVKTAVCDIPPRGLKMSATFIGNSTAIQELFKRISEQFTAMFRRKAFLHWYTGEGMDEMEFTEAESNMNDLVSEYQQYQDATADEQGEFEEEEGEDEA
Sequence of Tubulin (Q862F3 whole entry): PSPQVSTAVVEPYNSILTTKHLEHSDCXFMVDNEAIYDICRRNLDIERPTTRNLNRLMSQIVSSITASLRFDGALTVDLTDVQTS

## COc1ccc2c(c1)c(-c1nc3ccccc3n1C(=O)c1cc(OC)c(OC)c(OC)c1)cn2C
A549 [1]
  Activity: 12.51%
A549 [2]
  Activity: 39.46%
A549 [3]
  Activity: 0.595%
MCF7
  GI50: 5.1 µM
A549 [4]
  Activity: 17.2%
A549 [5]
  Activity: 0%
Tubulin (Bos taurus)
  inhibition: 96%
A549 [6]
  Activity: 60.17%
A549 [7]
  Activity: 0.59%
A549 [8]
  Activity: 57.42%
A549 [9]
  Activity: 11.24%
Tubulin
  IC50: 1.5 µM
A549 [10]
  viability at 5 µM: 76.2%
A549 [11]
  GI50: 2.4 µM
A549 [12]
  Activity: 5.13%
A549 [13]
  Activity: 49.3%
A549 [14]
  Activity: 0%
A549 [15]
  Activity: 0%
A549 [16]
  Activity: 4.77%
A549 [17]
  Activity: 6.03%
A549 [18]
  Activity: 17%
A549 [19]
  viability at 2 µM: 77.3%
A549 [20]
  viability at 1 µM: 79.8%
A549 [21]
  Activity: 14.8%
HepG2
  GI50: 3.8 µM
A549 [22]
  Activity: 27.23%
A549 [23]
  Activity: 0.543%
A549 [24]
  Activity: 12.51%
A549 [25]
  Activity: 33.21%
